Assays:
[1] = molecular target: Cyclin-dependent kinase 5/CDK5 activator 1 (Homo sapiens) (UniProt Q00535+Q15078); experiment: Inhibition of recombinant full length His/GST-tagged human CDK5/p25 expressed in baculovirus expression system at 1 uM by FRET assay relative to control
[2] = molecular target: Serine/threonine-protein kinase BRSK1 (Homo sapiens) (UniProt Q8TDC3); experiment: Inhibition of recombinant full length GST-tagged human BrSK1 expressed in baculovirus expression system at 1 uM by FRET assay relative to control
Method in brief: (§1)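 Single-concentration screen at 1 μM in Life Technologies SelectScreen, across a 220-kinase panel. Z′-LYTE format measures phosphorylation of a labeled peptide by FRET. Results are reported as percent inhibition.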

[3] = molecular target: Protein-tyrosine kinase 6 (Homo sapiens) (UniProt Q13882); experiment: Inhibition of recombinant full length His-tagged human Brk cytoplasmic domain expressed in baculovirus expression system at 1 uM by FRET assay relative to control
Chain of Protein-tyrosine kinase 6 (Homo sapiens) (Q13882 whole entry, looked up, the tested form may be a part): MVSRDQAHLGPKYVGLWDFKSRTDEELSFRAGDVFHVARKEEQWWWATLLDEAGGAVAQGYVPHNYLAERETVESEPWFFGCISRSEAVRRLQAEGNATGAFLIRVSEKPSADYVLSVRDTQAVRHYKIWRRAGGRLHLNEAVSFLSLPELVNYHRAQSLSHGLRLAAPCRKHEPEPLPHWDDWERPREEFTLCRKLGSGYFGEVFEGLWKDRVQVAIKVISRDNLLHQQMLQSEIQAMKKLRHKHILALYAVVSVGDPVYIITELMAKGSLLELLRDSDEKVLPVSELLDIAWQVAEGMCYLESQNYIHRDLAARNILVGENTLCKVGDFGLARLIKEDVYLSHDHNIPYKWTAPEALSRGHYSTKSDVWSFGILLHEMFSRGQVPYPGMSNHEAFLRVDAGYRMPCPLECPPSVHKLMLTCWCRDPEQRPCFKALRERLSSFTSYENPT

[4] = molecular target: Tyrosine-protein kinase receptor UFO (Homo sapiens) (UniProt P30530); experiment: Inhibition of recombinant His-tagged human AXL (473 to end residues) cytoplasmic domain expressed in insect cells at 1 uM by FRET assay relative to control
Method in brief: (§2)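 Single-point screen at 1 μM compound in a 220-kinase panel run by Life Technologies (SelectScreen). Z′-LYTE format: phosphorylation of a labeled peptide substrate read by FRET. Values are reported as percent inhibition.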

[5] = molecular target: Aurora kinase A (Homo sapiens) (UniProt O14965); experiment: Inhibition of recombinant full length His-tagged human Aurora A expressed in baculovirus expression system at 1 uM by FRET assay relative to control
[6] = molecular target: Activin receptor type-1 (Homo sapiens) (UniProt Q04771); experiment: Inhibition of recombinant GST-tagged human ALK2 catalytic domain (147 to end residues) at 1 uM by FRET assay relative to control
[7] = molecular target: Leukocyte tyrosine kinase receptor (Homo sapiens) (UniProt P29376); experiment: Inhibition of recombinant GST-tagged human LTK cytoplasmic domain (440 to 864 residues) expressed in baculovirus expression system at 1 uM by FRET assay relative to control
Method in brief: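 Part of a 220-kinase panel run at a single concentration of 1 μM. Z′-LYTE format: phosphorylation of a labelled peptide read by FRET. Values reported as percent inhibition.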

[8] = molecular target: Leucine-rich repeat serine/threonine-protein kinase 2 (Homo sapiens) (UniProt Q5S007); experiment: Inhibition of recombinant GST-tagged human LRRK2 catalytic domain (970 to 2527 residues) expressed in baculovirus expression system at 1 uM by FRET assay relative to control; method in brief: as §2
Chain of Leucine-rich repeat serine/threonine-protein kinase 2 (Homo sapiens) (Q5S007 whole entry, the tested form may be a part): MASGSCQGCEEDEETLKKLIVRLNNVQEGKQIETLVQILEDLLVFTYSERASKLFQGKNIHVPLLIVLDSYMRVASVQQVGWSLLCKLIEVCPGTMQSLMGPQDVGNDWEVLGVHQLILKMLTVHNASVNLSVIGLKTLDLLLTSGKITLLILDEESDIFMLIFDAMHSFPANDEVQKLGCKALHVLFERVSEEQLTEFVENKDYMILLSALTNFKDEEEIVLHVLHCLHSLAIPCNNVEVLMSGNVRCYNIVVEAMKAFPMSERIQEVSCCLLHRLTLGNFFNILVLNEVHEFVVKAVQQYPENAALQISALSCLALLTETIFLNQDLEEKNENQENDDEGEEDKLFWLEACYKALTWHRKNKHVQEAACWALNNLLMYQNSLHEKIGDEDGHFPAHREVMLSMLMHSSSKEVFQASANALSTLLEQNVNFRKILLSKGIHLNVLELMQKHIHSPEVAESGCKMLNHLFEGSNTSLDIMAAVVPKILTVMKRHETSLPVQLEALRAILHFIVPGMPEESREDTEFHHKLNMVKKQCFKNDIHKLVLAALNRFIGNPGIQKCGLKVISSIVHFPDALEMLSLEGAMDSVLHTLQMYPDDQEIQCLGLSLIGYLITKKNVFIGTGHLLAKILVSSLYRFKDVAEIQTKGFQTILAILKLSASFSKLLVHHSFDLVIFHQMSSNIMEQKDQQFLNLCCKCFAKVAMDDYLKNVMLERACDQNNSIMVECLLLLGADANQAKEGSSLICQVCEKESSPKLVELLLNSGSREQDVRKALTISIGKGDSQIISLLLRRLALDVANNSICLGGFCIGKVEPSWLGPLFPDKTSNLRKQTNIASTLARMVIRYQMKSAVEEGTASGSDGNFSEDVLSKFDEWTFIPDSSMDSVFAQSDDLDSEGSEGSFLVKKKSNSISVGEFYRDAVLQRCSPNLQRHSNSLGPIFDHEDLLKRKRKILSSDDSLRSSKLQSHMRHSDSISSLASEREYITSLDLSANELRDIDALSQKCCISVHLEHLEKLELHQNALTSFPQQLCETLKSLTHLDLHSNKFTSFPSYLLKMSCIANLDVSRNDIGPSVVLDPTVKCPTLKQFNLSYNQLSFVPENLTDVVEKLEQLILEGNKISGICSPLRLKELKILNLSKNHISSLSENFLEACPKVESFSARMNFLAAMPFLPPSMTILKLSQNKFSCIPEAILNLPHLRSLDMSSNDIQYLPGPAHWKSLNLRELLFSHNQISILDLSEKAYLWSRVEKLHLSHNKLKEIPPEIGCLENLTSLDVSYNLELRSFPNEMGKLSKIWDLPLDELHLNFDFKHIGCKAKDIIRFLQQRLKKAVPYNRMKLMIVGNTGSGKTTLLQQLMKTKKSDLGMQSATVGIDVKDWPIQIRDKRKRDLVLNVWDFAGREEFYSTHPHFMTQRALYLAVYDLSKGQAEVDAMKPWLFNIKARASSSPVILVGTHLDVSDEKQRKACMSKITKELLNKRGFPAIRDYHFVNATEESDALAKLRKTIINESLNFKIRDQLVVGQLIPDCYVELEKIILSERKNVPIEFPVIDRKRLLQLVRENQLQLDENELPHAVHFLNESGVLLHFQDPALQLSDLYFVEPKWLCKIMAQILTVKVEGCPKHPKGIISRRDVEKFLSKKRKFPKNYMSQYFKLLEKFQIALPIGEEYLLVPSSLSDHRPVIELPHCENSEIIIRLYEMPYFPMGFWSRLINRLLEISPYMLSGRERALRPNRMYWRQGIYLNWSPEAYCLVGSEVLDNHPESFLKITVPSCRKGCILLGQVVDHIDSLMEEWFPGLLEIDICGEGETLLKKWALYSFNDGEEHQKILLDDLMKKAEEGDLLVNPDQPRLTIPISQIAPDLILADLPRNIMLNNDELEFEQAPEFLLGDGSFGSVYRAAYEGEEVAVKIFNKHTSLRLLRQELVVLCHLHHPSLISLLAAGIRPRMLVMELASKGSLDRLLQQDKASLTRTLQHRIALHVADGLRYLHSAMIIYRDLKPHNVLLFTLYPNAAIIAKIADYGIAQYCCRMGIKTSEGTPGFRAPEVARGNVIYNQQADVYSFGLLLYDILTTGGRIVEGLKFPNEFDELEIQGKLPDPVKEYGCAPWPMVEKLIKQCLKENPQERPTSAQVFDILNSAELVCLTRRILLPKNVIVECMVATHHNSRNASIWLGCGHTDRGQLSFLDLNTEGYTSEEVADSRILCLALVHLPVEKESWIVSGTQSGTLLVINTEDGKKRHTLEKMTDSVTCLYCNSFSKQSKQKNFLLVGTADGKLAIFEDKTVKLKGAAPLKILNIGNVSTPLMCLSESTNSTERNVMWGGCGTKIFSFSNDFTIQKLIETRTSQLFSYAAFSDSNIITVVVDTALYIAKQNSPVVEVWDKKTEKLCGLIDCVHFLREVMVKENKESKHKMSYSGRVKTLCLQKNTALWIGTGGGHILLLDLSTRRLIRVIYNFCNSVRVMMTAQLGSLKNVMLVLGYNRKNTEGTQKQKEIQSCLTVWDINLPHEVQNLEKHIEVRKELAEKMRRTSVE

[9] = molecular target: Insulin receptor (Homo sapiens) (UniProt P06213); experiment: Inhibition of recombinant His-tagged human InsR (1011 to 1382 residues) expressed in baculovirus expression system at 1 uM by FRET relative to control; method in brief: as §2
[10] = molecular target: Homeodomain-interacting protein kinase 4 (Homo sapiens) (UniProt Q8NE63); experiment: Inhibition of recombinant full length GST-tagged human HIPK4 expressed in baculovirus expression system at 1 uM by FRET relative to control; method in brief: as §1
[11] = molecular target: Homeodomain-interacting protein kinase 2 (Homo sapiens) (UniProt Q9H2X6); experiment: Inhibition of recombinant GST-tagged human HIPK2 catalytic domain expressed in baculovirus expression system at 1 uM by FRET relative to control; method in brief: as §2
Chain of Homeodomain-interacting protein kinase 2 (Homo sapiens) (Q9H2X6 whole entry, looked up, the tested form may be a part): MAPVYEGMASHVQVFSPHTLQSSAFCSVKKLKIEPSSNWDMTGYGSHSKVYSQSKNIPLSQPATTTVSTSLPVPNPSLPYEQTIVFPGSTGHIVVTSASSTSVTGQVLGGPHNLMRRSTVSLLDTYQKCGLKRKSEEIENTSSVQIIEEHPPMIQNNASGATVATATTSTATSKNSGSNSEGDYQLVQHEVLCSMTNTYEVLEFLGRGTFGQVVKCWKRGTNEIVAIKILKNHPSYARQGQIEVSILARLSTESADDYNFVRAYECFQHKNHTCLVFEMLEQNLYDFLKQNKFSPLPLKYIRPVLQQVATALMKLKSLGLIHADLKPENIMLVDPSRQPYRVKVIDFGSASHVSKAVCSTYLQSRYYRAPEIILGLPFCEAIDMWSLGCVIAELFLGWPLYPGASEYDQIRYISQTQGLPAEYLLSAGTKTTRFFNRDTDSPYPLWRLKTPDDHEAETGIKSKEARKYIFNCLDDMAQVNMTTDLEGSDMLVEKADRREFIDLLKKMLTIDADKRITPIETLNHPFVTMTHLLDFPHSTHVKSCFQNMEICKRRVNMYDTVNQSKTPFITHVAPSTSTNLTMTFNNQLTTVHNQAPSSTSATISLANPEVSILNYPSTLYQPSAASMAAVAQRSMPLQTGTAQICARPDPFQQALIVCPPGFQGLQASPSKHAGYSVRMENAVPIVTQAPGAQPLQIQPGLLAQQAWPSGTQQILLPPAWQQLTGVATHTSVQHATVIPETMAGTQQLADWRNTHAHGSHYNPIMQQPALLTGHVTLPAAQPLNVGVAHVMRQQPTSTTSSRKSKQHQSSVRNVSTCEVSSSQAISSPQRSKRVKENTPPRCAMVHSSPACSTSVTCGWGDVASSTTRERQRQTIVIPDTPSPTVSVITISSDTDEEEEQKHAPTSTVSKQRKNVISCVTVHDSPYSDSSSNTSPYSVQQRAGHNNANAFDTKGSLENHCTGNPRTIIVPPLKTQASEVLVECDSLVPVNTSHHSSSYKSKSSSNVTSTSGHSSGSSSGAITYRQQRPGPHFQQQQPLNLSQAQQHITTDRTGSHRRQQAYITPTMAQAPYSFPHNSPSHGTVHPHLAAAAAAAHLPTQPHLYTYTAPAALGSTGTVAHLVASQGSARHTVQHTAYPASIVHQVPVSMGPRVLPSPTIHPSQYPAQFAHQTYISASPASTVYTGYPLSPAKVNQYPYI

[12] = molecular target: Beta-adrenergic receptor kinase 1 (Homo sapiens) (UniProt P25098); experiment: Inhibition of recombinant full length His-tagged human GRK2 expressed in baculovirus expression system at 1 uM by FRET relative to control
[13] = molecular target: Protein kinase C alpha type (Homo sapiens) (UniProt P17252); experiment: Inhibition of recombinant full length human PKCalpha expressed in baculovirus expression system at 1 uM by FRET assay relative to control
[14] = molecular target: Serine/threonine-protein kinase pim-1 (Homo sapiens) (UniProt P11309); experiment: Inhibition of full length His-tagged human PIM1 expressed in baculovirus expression system at 1 uM by FRET assay relative to control
[15] = molecular target: 3-phosphoinositide-dependent protein kinase 1 (Homo sapiens) (UniProt O15530); experiment: Inhibition of recombinant full length His-tagged human PDK1 expressed in baculovirus expression system at 1 uM by FRET assay relative to control
[16] = molecular target: Mitogen-activated protein kinase 14 (Homo sapiens) (UniProt Q16539); experiment: Inhibition of recombinant full length GST-tagged human p38alpha expressed in Escherichia coli at 1 uM by FRET assay relative to control
[17] = molecular target: Serine/threonine-protein kinase 4 (Homo sapiens) (UniProt Q13043); experiment: Inhibition of recombinant full length GST-tagged human MST1 expressed in baculovirus at 1 uM by FRET assay relative to control; method in brief: as §1
Chain of Serine/threonine-protein kinase 4 (Homo sapiens) (Q13043 whole entry): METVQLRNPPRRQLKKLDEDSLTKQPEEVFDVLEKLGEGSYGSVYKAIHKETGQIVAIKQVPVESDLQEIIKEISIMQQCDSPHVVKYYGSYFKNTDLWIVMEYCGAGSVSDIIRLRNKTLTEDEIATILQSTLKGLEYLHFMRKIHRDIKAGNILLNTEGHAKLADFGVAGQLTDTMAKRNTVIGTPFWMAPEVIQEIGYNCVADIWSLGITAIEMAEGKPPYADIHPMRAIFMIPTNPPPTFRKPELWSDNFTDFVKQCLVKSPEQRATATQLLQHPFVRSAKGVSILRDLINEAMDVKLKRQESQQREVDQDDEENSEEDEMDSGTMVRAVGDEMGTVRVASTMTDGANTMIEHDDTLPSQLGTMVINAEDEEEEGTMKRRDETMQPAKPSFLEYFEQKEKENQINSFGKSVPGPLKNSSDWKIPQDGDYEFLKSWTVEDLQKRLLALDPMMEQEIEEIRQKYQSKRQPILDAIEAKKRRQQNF

[18] = molecular target: Dual specificity mitogen-activated protein kinase kinase 6 (Homo sapiens) (UniProt P52564); experiment: Inhibition of recombinant human full length His-tagged MKK6 expressed in baculovirus at 1 uM by FRET assay relative to control
[19] = molecular target: Misshapen-like kinase 1 (Homo sapiens) (UniProt Q8N4C8); experiment: Inhibition of recombinant human GST-tagged MINK1 expressed in baculovirus at 1 uM by FRET assay relative to control
[20] = molecular target: Dual specificity mitogen-activated protein kinase kinase 1 (Homo sapiens) (UniProt Q02750); experiment: Inhibition of recombinant full length His-tagged human MEK1 expressed in baculovirus expression system at 1 uM by FRET assay relative to control
[21] = molecular target: Non-receptor tyrosine-protein kinase TYK2 (Homo sapiens) (UniProt P29597); experiment: Inhibition of recombinant N-terminal GST-tagged human TYK2 (833 to 1187 residues) expressed in baculovirus expression system at 1 uM by FRET assay relative to control; method in brief: as §1
TAK1/TAB1 (Homo sapiens) = TAK1/TAB1 (Homo sapiens) (UniProt Q15750+O43318); experiment: Inhibition of recombinant full length His-tagged human TAK1-TAB1 (437 to 504 residues) expressed in baculovirus expression system at 1 uM by FRET assay relative to control
[22] = molecular target: Ribosomal protein S6 kinase alpha-3 (Homo sapiens) (UniProt P51812); experiment: Inhibition of recombinant full length His-tagged human RSK2 expressed in baculovirus expression system at 1 uM by FRET assay relative to control
[23] = molecular target: Mitogen-activated protein kinase 8 (Homo sapiens, UniProt P45983); experiment: Inhibition of recombinant full length His-tagged human JNK1alpha1 expressed in baculovirus expression system by FRET assay
[24] = molecular target: Mitogen-activated protein kinase kinase kinase 11 (Homo sapiens, UniProt Q16584); experiment: Inhibition of recombinant human full length GST-tagged MLK3 expressed in baculovirus expression system by FRET assay
[25] = molecular target: Adenosine receptor A2a (Homo sapiens) (UniProt P29274); experiment: Binding affinity to recombinant human A2A adenosine receptor at 10 uM relative to control
Method in brief: (§3)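 Broad radioligand-binding and enzyme screening panel covering 42 targets (biogenic amine and neuropeptide receptors, ion channels, neurotransmitter transporters, acetylcholinesterase). Single test concentration of 10 μM. Results expressed as binding relative to control, with a hit defined as >50% of control.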

[26] = molecular target: Muscarinic acetylcholine receptor M2 (Homo sapiens) (UniProt P08172); experiment: Binding affinity to recombinant human M2 acetylcholine receptor at 10 uM relative to control; method in brief: as §3
Chain of Muscarinic acetylcholine receptor M2 (Homo sapiens) (P08172 whole entry): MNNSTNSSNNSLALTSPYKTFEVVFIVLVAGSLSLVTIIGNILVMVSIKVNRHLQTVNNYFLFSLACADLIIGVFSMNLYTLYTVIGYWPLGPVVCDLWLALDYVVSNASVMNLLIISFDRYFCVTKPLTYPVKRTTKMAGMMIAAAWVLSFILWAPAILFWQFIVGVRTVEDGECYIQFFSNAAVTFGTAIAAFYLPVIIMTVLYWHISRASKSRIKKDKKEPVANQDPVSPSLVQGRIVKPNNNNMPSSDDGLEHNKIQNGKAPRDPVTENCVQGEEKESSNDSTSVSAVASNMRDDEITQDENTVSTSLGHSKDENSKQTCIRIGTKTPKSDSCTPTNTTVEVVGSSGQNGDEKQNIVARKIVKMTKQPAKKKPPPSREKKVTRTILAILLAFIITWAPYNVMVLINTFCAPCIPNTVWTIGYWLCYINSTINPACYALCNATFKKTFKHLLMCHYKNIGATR

Structure (SMILES)	inhibition [1] [%]	inhibition [2] [%]	inhibition [3] [%]	inhibition [4] [%]	inhibition [5] [%]	inhibition [6] [%]	inhibition [7] [%]	inhibition [8] [%]	inhibition [9] [%]	inhibition [10] [%]	inhibition [11] [%]	inhibition [12] [%]	inhibition [13] [%]	inhibition [14] [%]	inhibition [15] [%]	inhibition [16] [%]	inhibition [17] [%]	inhibition [18] [%]	inhibition [19] [%]	inhibition [20] [%]	other results
CC(C)n1nc(-c2cnc(N)c(OC(F)(F)F)c2)cc1[C@H]1[C@@H]2CN(C3COC3)C[C@@H]21	-0.8	5.8	7.8	40.7	16.2	10.9	9.8	15.7	16.6	40.7	18	-2.5	30.3	-4.6	3.3	1.1	3.5	10.6	33.3	14.8	inhibition [21]: 10.7%; inhibition (TAK1/TAB1 (Homo sapiens)): 35.6%; inhibition [22]: 2.8%; IC50 [23]: > 10 µM; IC50 [24]: > 10 µM; Activity [25]: > 50%; Activity [26]: > 50%
Nc1ncc(-c2cc([C@H]3[C@@H]4CN(C5COC5)C[C@@H]43)n(CC3CC3)n2)cc1C(F)(F)F	9.6	-0.3	5.8	57.4	27.2	25.8	31.5	20.6	11.9	6.8	14.9	2.1	22.4	-4	-2.7	5.8	-8.7	-0.9	12	0	inhibition [21]: 9.3%; inhibition (TAK1/TAB1 (Homo sapiens)): 42.1%; inhibition [22]: 2%; IC50 [23]: > 10 µM; IC50 [24]: > 10 µM; Activity [25]: > 50%; Activity [26]: > 50%
